The full list was thinned out, with hits kept by preference.
UPR XBP1 act = activators of adaptive arm of unfolded protein response (XBP1); CHO-XBP1 luciferase reporter, IRE1-XBP1 UPR activation, luminescence; percent of tunicamycin response, DMSO as zero; activation, % at 20 µM; hit rate 0.33% among 330,000; AID 463104;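 active = versus positive control, 20 µM dose yields 30% or more activation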
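Material: CHO-XBP1 cells stably carrying IRE1-XBP1-driven luciferase reporter / Amount: 1000 cells per well / Compound: 20 µM, 1% DMSO / Times: 6 h treatment, 37 °C / Detection: luciferase luminescence / Measure: % activation of reporter signal versus tunicamycin and DMSO controls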
CHOP inhibitor = CHOP inhibition in unfolded protein response. hit rate 3.8% among 220,000. inhibition, % at 10 µM. CHO-K1 CHOP-promoter luciferase, tunicamycin-induced, 15-18 h;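 active = compounds that reduced the stress-induced luciferase reporter signal by more than about 70% of percent inhibition, limit read from the data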
V-ATPase pH = yeast V-ATPase proton transport regulation by pHLuorin; hit rate 0.37% among 350,000; S. cerevisiae, pHLuorin cytosolic pH fluorescence; response, % at 10 µM; in the data active = response mostly above about 7.3%, no sharp cut-off; inactive = mostly below about 5.4%; also: actives read high
Tb MetRS inh = blocks T. brucei methionyl-tRNA synthetase activity | hit rate 0.4% among 360,000 | inhibition, % at 11.9 µM | purified T. brucei MetRS, ATP depletion, Kinase-Glo luminescence;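 active = inhibition above a per-plate cutoff of the control wells' mean inhibition plus 3 SD, cut at about 5.5% in these data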
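Test system – parasite MetRS enzyme · Reagent – substrates ATP, L-methionine and bulk Escherichia coli tRNA · Doses – 11.9 µM compound single dose, 0.9% DMSO · Times – 15 min enzyme-compound preincubation, 2 h reaction, 10 min detection, 25 °C · Signal – Kinase-Glo luminescence, ATP depletion format · Controls – DMSO-only wells as low control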
UPR CHOP act = activators of apoptotic arm of unfolded protein response (CHOP); CHO-CHOP luciferase reporter, UPR activation, luminescence; percent of tunicamycin response over DMSO baseline; activation, % at 10 µM; hit rate 0.34% among 330,000;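 active = at 10 µM dose, activation of 40% or more, normalized to positive control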
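assay system = CHO CHOP reporter cells | amount = 500 CHO-CHOP cells per well | buffer or medium = F12 with 10% FBS | incubation = 16-18 h cell attachment, then 6 h compound exposure, 37 °C | detection = luminescence read with Steady-Glo | read-out = percent activation relative to tunicamycin control | controls = tunicamycin high control, DMSO low control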
Hits are given with their value.

How did Cc1ccc(Nc2nc(N)nc(-c3oc4ccccc4c3C)n2)cc1 do in these assays?
UPR XBP1 act: inactive; CHOP inhibitor: inactive; V-ATPase pH: inactive; Tb MetRS inh: inactive; UPR CHOP act: inactive

What do the screens show for `Cc1cccc(NC(=S)NC(=O)CCc2ccccc2)c1C`?
UPR XBP1 act: inactive; CHOP inhibitor: 75; V-ATPase pH: inactive; Tb MetRS inh: inactive; UPR CHOP act: inactive

Results for BrC(/C=N/Nc1nc(N2CCOCC2)nc(N2CCOCC2)n1)=C/c1ccccc1 ?
UPR XBP1 act: inactive; CHOP inhibitor: 82; V-ATPase pH: inactive; Tb MetRS inh: inactive; UPR CHOP act: inactive

Results for Cc1sc2ncn(CCn3cnc4sc(C)c(C)c4c3=O)c(=O)c2c1C ?
UPR XBP1 act: inactive; CHOP inhibitor: 90; V-ATPase pH: inactive; Tb MetRS inh: inactive; UPR CHOP act: inactive

What do the screens show for `O=C(O)/C=C/c1cccc2c1OCCO2`?
UPR XBP1 act: inactive; CHOP inhibitor: inactive; V-ATPase pH: inactive; Tb MetRS inh: inactive; UPR CHOP act: inactive

Results for CCC1CCCCN1CCCNC(=O)c1ccc2c(=O)n(CCOC)c(=O)[nH]c2c1 (stereo not drawn) ?
UPR XBP1 act: inactive; V-ATPase pH: inactive; Tb MetRS inh: inactive; UPR CHOP act: inactive

How did CC(C)C1OC(c2cccc(NC(=O)c3cccs3)c2)OCC1(C)C (stereo not drawn) do in these assays?
UPR XBP1 act: inactive; CHOP inhibitor: 78.7; V-ATPase pH: inactive; Tb MetRS inh: inactive; UPR CHOP act: inactive

Results for CCOc1ccc(C2CC(=O)NC(SC)=C2C#N)cc1 (stereo not drawn) ?
UPR XBP1 act: inactive; CHOP inhibitor: inactive; V-ATPase pH: inactive; Tb MetRS inh: inactive; UPR CHOP act: inactive

What do the screens show for `COc1cc2c(cc1OC)[C@@H](NC(=O)CCc1ccccc1)[C@H](OCc1ccccc1)C2`?
UPR XBP1 act: inactive; V-ATPase pH: inactive; Tb MetRS inh: inactive; UPR CHOP act: inactive

What do the screens show for `CCCC(=O)N1CCCC(c2cc(C(=O)NCc3ccc(F)cc3)no2)C1` (stereo not drawn)?
Tb MetRS inh: inactive

How did C=CCOc1nc(-c2ccncc2)nc2ccccc12 do in these assays?
UPR XBP1 act: inactive; CHOP inhibitor: 71.1; V-ATPase pH: inactive; Tb MetRS inh: inactive; UPR CHOP act: inactive

What do the screens show for `COC(=O)c1cc2c(-c3ccccc3)cc3ccccn3c-2c1C(=O)OC`?
UPR XBP1 act: inactive; CHOP inhibitor: inactive; V-ATPase pH: inactive; Tb MetRS inh: inactive; UPR CHOP act: inactive

Results for Cc1cc(C)c2nc(SC(C)C(=O)NCC(=O)Nc3ccc(F)c(F)c3F)cc(C)c2c1 (stereo not drawn) ?
UPR XBP1 act: inactive; CHOP inhibitor: 91.5; V-ATPase pH: inactive; Tb MetRS inh: inactive; UPR CHOP act: inactive

Results for CN(C)/C=N/c1sccc1C(N)=O ?
UPR XBP1 act: inactive; CHOP inhibitor: inactive; V-ATPase pH: 16.4; Tb MetRS inh: inactive; UPR CHOP act: inactive

What do the screens show for `CCCCCC1CC(CC(=O)Nc2ccc([N+](=O)[O-])cc2)OC1=O` (stereo not drawn)?
UPR XBP1 act: inactive; CHOP inhibitor: 91; V-ATPase pH: inactive; Tb MetRS inh: inactive; UPR CHOP act: inactive

What do the screens show for `Cc1nc(N2CCCC2)c2nnn(Cc3ccccc3Cl)c2n1`?
UPR XBP1 act: inactive; CHOP inhibitor: 73; V-ATPase pH: inactive; Tb MetRS inh: inactive; UPR CHOP act: inactive

What do the screens show for `O=C(NCCCn1ccnc1)c1cccc(S(=O)(=O)N2CCCCCC2)c1`?
UPR XBP1 act: inactive; CHOP inhibitor: inactive; V-ATPase pH: inactive; Tb MetRS inh: inactive; UPR CHOP act: inactive

Results for Cc1cc2c(cc1C)-n1nnnc1C(N1CCN(c3ccccn3)CC1)C(c1ccc3c(c1)OCO3)=N2 (stereo not drawn) ?
Tb MetRS inh: inactive

What do the screens show for `N#CC(C#N)=C1C=CC=CN1/C(=C\c1ccco1)C(=O)c1ccc(Br)cc1`?
CHOP inhibitor: 109; V-ATPase pH: inactive; Tb MetRS inh: inactive

How did Cc1cccc(N2C(=O)/C(=C/c3cccnc3)SC2=S)c1 do in these assays?
UPR XBP1 act: inactive; CHOP inhibitor: inactive; V-ATPase pH: inactive; Tb MetRS inh: inactive; UPR CHOP act: inactive

Results for Cc1ccc(C)c(Oc2ncnc(N)c2[N+](=O)[O-])c1 ?
UPR XBP1 act: inactive; CHOP inhibitor: inactive; V-ATPase pH: inactive; Tb MetRS inh: inactive; UPR CHOP act: inactive

How did FC(F)(F)c1cnc(NNC(=S)Nc2ccc(Cl)cc2)c(Cl)c1 do in these assays?
UPR XBP1 act: inactive; CHOP inhibitor: 99; V-ATPase pH: inactive; Tb MetRS inh: inactive; UPR CHOP act: inactive

Results for COCCN1C[C@@H](CO)O[C@@H](n2cnc3c(N4CCN(CCO)CC4)ncnc32)C1 ?
Tb MetRS inh: inactive

How did CCOC(=O)c1c(NC(=O)C2C3C=CC(C3)C2C(=O)O)sc2c1CCC(CC)C2 (stereo not drawn) do in these assays?
UPR XBP1 act: inactive; CHOP inhibitor: 72.2; V-ATPase pH: inactive; Tb MetRS inh: inactive; UPR CHOP act: inactive

How did CCN1CCC(O)(C(C(=O)O)c2ccccc2)CC1 (stereo not drawn) do in these assays?
V-ATPase pH: inactive; Tb MetRS inh: inactive

Results for CC(C)C[C@H](NC(=O)OC(C)(C)C)C(=O)N/N=C/c1ccc2nccnc2c1 ?
UPR XBP1 act: inactive; CHOP inhibitor: inactive; V-ATPase pH: inactive; Tb MetRS inh: inactive; UPR CHOP act: inactive

How did Cc1cc(C)c(NC(=O)Cn2nnc(C(=O)NCc3cccs3)c2N)c(C)c1 do in these assays?
UPR XBP1 act: inactive; CHOP inhibitor: 85; V-ATPase pH: inactive; Tb MetRS inh: inactive; UPR CHOP act: inactive

How did Brc1cccc(-c2nc3c4ccccc4ccn3c2Cc2ccsc2)c1 do in these assays?
Tb MetRS inh: inactive

Results for CCOC(=O)c1sc(NC(=O)CSc2ccccn2)c(C#N)c1C ?
UPR XBP1 act: inactive; CHOP inhibitor: 79; V-ATPase pH: inactive; Tb MetRS inh: inactive; UPR CHOP act: inactive

Results for CCCCc1cc(=O)oc2cc(O)ccc12 ?
UPR XBP1 act: inactive; CHOP inhibitor: inactive; V-ATPase pH: inactive; Tb MetRS inh: inactive; UPR CHOP act: inactive

What do the screens show for `CCOc1ccc(NC(=O)CCn2c(=O)[nH]c3ccsc3c2=O)cc1`?
UPR XBP1 act: inactive; CHOP inhibitor: inactive; V-ATPase pH: inactive; Tb MetRS inh: inactive; UPR CHOP act: inactive

How did O=C(CN1CCN(c2ccccc2)CC1)Nc1cccc(C(F)(F)F)c1 do in these assays?
UPR XBP1 act: inactive; CHOP inhibitor: 79; V-ATPase pH: inactive; Tb MetRS inh: inactive; UPR CHOP act: inactive

Results for Cc1cc(OC(=O)Nc2ccccc2)ccc1Cl ?
V-ATPase pH: inactive; Tb MetRS inh: inactive

What do the screens show for `O=C(NC1CCCCC1)C1c2ccccc2OCC(=O)N1CCc1c[nH]c2ccccc12` (stereo not drawn)?
Tb MetRS inh: inactive

What do the screens show for `O=C(COc1ccc(Cl)cc1)Nc1nnc(-c2ccc3c(c2)CCCC3)o1`?
UPR XBP1 act: inactive; CHOP inhibitor: 87; V-ATPase pH: inactive; Tb MetRS inh: inactive; UPR CHOP act: inactive

How did Cn1ncc(Cl)c1C(=O)N1CCN(S(=O)(=O)c2ccc(Cl)s2)CC1 do in these assays?
UPR XBP1 act: inactive; V-ATPase pH: inactive; Tb MetRS inh: inactive; UPR CHOP act: inactive
